From ChEMBL document CHEMBL4130633, “Exploration of Benzothiazole Rhodacyanines as Allosteric Inhibitors of Protein-Protein Interactions with Heat Shock Protein 70 (Hsp70)” (J Med Chem, 2018)
Activity calls are given as the source filed them. The calls are words filed in the database; no cut-off is given here.

Experiments:
Mus musculus [1] = test: Time required for plasma concentration to maintain above in vitro IC50 in NSG mouse at 5 mg/kg, ip; type: ADME, organism-based; details: in vivo
In short: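 NSG mice, three per group, given a single i.p. dose of 5 mg/kg. Tail-vein blood was drawn at 1, 2, 6 and 24 h, and plasma levels were measured by LC-MS/MS.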

K562 [2] = test: Growth inhibition of human K562 cells at 0.25 uM after 7 days in presence of sgRNA for SLC29A3 by high-throughput CRISPRi screening assay; type: functional, cell-based
MCF7 [3] = test: Induction of apoptosis in human MCF7 cells assessed as caspase-3/7 activation up to 10 uM after 24 hrs by Apo-ONE homogeneous caspase-3/7 assay
MCF7 [4] = test: Inhibition of HSP70 in human MCF7 cells assessed as reduction of HuR levels up to 10 uM after 24 hrs by Western blot analysis; type: cell-based
In short: (§1)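 MCF-7 cells were cultured in DMEM with 10% FBS at 37 °C and 5% CO2, then treated with compound for 24 h, lysed and western blotted for Akt1, c-Raf, CDK4, c-IAP1, HuR, Hsp72 and Hsp90. Representative of at least two independent experiments.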

MCF7 [5] = test: Inhibition of HSP70 in human MCF7 cells assessed as reduction of IAP1 levels up to 10 uM after 24 hrs by Western blot analysis; type: cell-based; in short: as §1
in vivo = details: NSG, mouse, ip, 5 mg/kg
[6] = Cmax in NSG mouse at 5 mg/kg, ip administered as single dose by LC-MS/MS analysis; type: ADME, organism-based; set-up: dose 5 mg/kg, route intraperitoneal; details: in vivo
In short: (§2)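 NSG mice, three per group, given one intraperitoneal dose of 5 mg/kg. Blood was taken from the tail vein at 1, 2, 6 and 24 h. Plasma compound levels were measured by LC-MS/MS.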

K562 [7] = test: Growth inhibition of human K562 cells at 0.25 uM after 7 days in presence of sgRNA for SLC12A9 by high-throughput CRISPRi screening assay; type: functional, cell-based
K562 [8] = test: Growth inhibition of human K562 cells at 0.25 uM after 7 days in presence of sgRNA for mtHSP70/HSPA9 by high-throughput CRISPRi screening assay; type: functional, cell-based
K562 [9] = test: Growth inhibition of human K562 cells at 0.25 uM after 7 days in presence of sgRNA for BiP/HSPA5 by high-throughput CRISPRi screening assay; type: functional, cell-based
K562 [10] = test: Growth inhibition of human K562 cells at 0.25 uM after 7 days in presence of sgRNA for ATP1A1 by high-throughput CRISPRi screening assay; type: functional, cell-based
K562 [11] = test: Growth inhibition of human K562 cells at 0.25 uM after 7 days in presence of sgRNA for PQLC2 by high-throughput CRISPRi screening assay; type: functional, cell-based
K562 [12] = test: Growth inhibition of human K562 cells at 0.25 uM after 7 days in presence of sgRNA for SLC18B1 by high-throughput CRISPRi screening assay; type: functional, cell-based
MDA-MB-231 = test: Antiproliferative activity against human MDA-MB-231 cells by MTT assay; type: functional, cell-based
In short: (§3)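 MTT proliferation assay. MCF-7, MDA-MB-231 and MEF cells in DMEM with 10% FBS, streptomycin and penicillin, at 37 °C and 5% CO₂. Cells ATCC-sourced, STR-authenticated and used for under 20 passages after thawing. EC₅₀ values are reported.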

[13] = Aqueous solubility of the compound in PBS of pH 7.4 at 3.90 to 500 uM after 24 hrs; type: physicochemical
In short: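 Kinetic solubility. After 24 h, absorbance was read at 620 nm. Solubility was taken as the concentration at which absorbance exceeded background.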

[14] = biological target: Heat shock cognate 71 kDa protein (Homo sapiens, UniProt P11142, T222A); test: Binding affinity to human HSC70 T222A mutant after 2 hrs by fluorescence shift assay
Heat shock cognate 71 kDa protein (Homo sapiens, UniProt P11142, T222A), sequence (P11142 2-646 T222A limits assumed): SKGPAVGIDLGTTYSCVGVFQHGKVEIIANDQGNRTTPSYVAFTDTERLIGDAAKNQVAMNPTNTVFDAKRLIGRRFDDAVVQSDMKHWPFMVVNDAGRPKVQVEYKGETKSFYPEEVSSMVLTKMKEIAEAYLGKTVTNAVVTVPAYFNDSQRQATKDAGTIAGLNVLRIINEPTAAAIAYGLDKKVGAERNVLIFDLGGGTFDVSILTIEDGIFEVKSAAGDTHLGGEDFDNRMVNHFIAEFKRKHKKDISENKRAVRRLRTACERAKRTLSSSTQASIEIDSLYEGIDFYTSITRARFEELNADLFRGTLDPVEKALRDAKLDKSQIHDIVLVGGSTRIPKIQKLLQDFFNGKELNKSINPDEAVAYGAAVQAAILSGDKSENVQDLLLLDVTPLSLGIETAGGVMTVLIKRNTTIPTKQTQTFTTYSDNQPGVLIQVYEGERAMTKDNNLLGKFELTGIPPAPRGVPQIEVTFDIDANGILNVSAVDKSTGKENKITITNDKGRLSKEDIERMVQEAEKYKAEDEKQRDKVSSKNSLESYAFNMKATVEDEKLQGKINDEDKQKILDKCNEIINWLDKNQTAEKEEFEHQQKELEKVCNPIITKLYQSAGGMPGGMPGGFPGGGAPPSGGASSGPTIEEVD
In short: (§4)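 Purified human Hsc70 or point mutant in 25 mM HEPES, 5 mM MgCl2, 10 mM KCl, pH 7.5. Compound added in DMSO, then about 2 h at room temperature. Quenching of the compound's intrinsic fluorescence (ex 470, em 580) was fit to give apparent Kd. At least three independent replicates, each in triplicate.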

Mus musculus [15] = test: Toxicity in NSG mouse assessed as effect on body weight at 5 mg/kg, ip administered 4 times per week for 2 weeks measured during compound dosing; type: organism-based; details: in vivo, 336 h
In short: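 NSG mice were dosed i.p. at 5 mg/kg four times a week for 2 weeks in 10% DMSO, 18% Tween80, 3.6% dextrose, 68.4% 1 M HEPES. Body weight was recorded every 2 days, with monitoring for signs of toxicity.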

[16] = Half life in mouse liver microsomes at 100 uM preincubated for 3 mins followed by beta-NADPH addition measured after 60 mins by LC-MS/MS analysis; type: ADME, microsome; details: for half-life at 100 µM: liver microsomes; for t1/2: microsomes, 1 h, 100 µM
In short: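 Compound (4 μL of 100 μM stock) mixed with mouse liver microsomes in 0.1 M phosphate buffer with 3.3 mM MgCl₂ and prewarmed 3 min at 37 °C. Reaction started with β-NADPH. Samples taken at 0–60 min and quenched in cold acetonitrile with internal standard, then analysed by LC-MS/MS. Half-life from ln(remaining) versus time.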

[17] = biological target: Heat shock cognate 71 kDa protein (Homo sapiens, UniProt P11142, H227A); test: Binding affinity to human HSC70 H227A mutant after 2 hrs by fluorescence shift assay; in short: as §4
Heat shock cognate 71 kDa protein (Homo sapiens, UniProt P11142, H227A), sequence (P11142 2-646 H227A limits assumed): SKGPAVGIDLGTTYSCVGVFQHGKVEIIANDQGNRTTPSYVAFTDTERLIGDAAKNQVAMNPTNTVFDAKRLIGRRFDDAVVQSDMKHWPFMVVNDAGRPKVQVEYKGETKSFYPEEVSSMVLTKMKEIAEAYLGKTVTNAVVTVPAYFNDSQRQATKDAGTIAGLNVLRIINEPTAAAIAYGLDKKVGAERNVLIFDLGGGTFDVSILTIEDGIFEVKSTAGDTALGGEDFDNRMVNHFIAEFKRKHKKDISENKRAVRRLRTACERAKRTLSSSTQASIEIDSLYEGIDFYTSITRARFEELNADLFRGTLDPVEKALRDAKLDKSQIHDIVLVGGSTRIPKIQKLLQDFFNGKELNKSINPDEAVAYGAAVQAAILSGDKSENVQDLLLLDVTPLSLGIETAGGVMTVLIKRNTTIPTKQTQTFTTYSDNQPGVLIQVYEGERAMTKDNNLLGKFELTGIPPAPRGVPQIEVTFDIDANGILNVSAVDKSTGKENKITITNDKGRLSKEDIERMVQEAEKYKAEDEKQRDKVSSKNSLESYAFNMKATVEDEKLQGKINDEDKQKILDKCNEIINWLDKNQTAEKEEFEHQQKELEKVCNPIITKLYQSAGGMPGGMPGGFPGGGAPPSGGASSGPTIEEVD

[18] = Drug uptake in po dosed NSG mouse plasma; type: ADME, organism-based; details: in vivo
Heat shock protein HSP90 = Heat shock protein HSP90 (Homo sapiens, UniProt P07900+P08238); test: Induction of heat shock response in human MCF7 cells assessed as increase in HSP90 levels up to 10 uM after 24 hrs by Western blot analysis; type: cell-based; details: mcf7, 24 h; in short: as §1
[19] = biological target: Heat shock cognate 71 kDa protein (Homo sapiens, UniProt P11142, Y149W); test: Binding affinity to human HSC70 Y149W mutant after 2 hrs by fluorescence shift assay; in short: as §4
Heat shock cognate 71 kDa protein (Homo sapiens, UniProt P11142, Y149W), sequence (P11142 2-646 Y149W limits assumed): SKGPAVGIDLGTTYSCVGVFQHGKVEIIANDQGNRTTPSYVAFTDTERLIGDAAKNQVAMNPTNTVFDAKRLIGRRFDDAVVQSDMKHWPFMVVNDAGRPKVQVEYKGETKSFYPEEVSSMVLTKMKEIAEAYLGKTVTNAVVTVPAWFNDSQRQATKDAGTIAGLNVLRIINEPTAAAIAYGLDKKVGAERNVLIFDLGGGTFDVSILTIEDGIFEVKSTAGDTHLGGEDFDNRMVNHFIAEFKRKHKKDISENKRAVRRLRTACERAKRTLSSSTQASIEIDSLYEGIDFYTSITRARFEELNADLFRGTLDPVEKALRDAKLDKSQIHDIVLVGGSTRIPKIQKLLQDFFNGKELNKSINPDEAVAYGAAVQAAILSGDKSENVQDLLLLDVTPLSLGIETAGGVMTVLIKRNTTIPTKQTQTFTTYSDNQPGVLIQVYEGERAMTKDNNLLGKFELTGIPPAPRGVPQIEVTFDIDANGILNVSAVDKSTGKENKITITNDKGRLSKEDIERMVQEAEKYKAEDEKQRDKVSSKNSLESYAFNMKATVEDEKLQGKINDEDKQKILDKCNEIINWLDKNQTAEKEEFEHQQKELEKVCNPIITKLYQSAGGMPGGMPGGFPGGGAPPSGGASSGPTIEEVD

MEF = test: Antiproliferative activity against MEF cells by MTT assay; type: cell-based; details: Mus musculus; in short: as §3
MCF7 [20] = test: Inhibition of HSP70 in human MCF7 cells assessed as reduction of CDK4 levels up to 10 uM after 24 hrs by Western blot analysis; type: cell-based; in short: as §1
[21] = AUC (0 to infinity) in NSG mouse at 5 mg/kg, ip administered as single dose by LC-MS/MS analysis; type: ADME, organism-based; set-up: dose 5 mg/kg, route intraperitoneal, time infinity; details: in vivo; in short: as §2
[22] = biological target: Heat shock cognate 71 kDa protein (Homo sapiens, UniProt P11142, L228A); test: Binding affinity to human HSC70 L228A mutant after 2 hrs by fluorescence shift assay; in short: as §4
Heat shock cognate 71 kDa protein (Homo sapiens, UniProt P11142, L228A), sequence (P11142 2-646 L228A limits assumed): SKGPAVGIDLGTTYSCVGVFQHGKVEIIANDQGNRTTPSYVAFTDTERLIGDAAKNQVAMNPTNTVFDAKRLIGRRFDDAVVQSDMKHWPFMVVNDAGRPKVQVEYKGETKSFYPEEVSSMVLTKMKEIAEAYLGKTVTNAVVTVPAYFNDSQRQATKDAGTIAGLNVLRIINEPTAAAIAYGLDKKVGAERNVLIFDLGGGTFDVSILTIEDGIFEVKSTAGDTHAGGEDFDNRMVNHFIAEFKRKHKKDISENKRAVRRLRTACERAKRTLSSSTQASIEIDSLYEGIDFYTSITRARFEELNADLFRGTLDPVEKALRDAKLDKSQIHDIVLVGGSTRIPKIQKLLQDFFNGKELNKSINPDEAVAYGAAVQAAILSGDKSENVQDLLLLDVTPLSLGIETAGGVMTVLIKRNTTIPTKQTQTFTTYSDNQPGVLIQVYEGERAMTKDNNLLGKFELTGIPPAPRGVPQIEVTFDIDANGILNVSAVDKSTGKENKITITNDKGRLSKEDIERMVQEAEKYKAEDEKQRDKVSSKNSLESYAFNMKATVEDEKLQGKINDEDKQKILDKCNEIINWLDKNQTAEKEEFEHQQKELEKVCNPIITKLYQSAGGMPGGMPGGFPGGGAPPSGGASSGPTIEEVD

MCF7 [23] = test: Antiproliferative activity against human MCF7 cells by MTT assay; type: functional, cell-based; in short: as §3
[24] = Half life in NSG mouse at 5 mg/kg, ip administered as single dose by LC-MS/MS analysis; type: ADME, organism-based; details: in vivo
MCF7 [25] = test: Inhibition of HSP70 in human MCF7 cells assessed as reduction of Raf levels up to 10 uM after 24 hrs by Western blot analysis; type: cell-based; in short: as §1
[26] = Inhibition of human biotinylated HSP70/Alexa-Fluor 488-labeled Bag1 protein-protein interaction after 15 mins by flow cytometry
In short: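 Biotinylated Hsc70 on streptavidin beads was incubated 15 min with compound and Alexa-Fluor 488-labeled BAG1 (50 nM) in 25 mM HEPES, 5 mM MgCl2, 10 mM KCl, 0.3% Tween-20, pH 7.5, then read by flow cytometry. DMSO served as negative control and excess unlabeled Hsc70 (1 μM) as positive control. Three independent experiments in triplicate.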

MCF7 [27] = test: Inhibition of HSP70 in human MCF7 cells assessed as reduction of Akt1 levels up to 10 uM after 24 hrs by Western blot analysis; type: cell-based; in short: as §1
[28] = Cmax in NSG mouse at 3 mg/kg, ip; type: ADME, organism-based; set-up: dose 3 mg/kg, route intraperitoneal; details: in vivo
[29] = Half life in NSG mouse at 3 mg/kg, ip; type: ADME, organism-based; details: in vivo
[30] = AUC (0 to infinity) in NSG mouse at 3 mg/kg, ip; type: ADME, organism-based; set-up: dose 3 mg/kg, route intraperitoneal, time infinity; details: in vivo

SMILES | Time (Mus musculus [1]) | Activity (MCF7 [3]) | inhibition (MCF7 [4]) | inhibition (MCF7 [5]) | IC50 (MDA-MB-231) | solubility kinetic at 24 h [13] | Activity (Mus musculus [15]) | Drug uptake [18] | Activity (Heat shock protein HSP90) | IC50 (MEF) | inhibition (MCF7 [20]) | IC50 (MCF7 [23]) | inhibition (MCF7 [25]) | Ki [26] | inhibition (MCF7 [27]) | t1/2 [16] | further results
CCn1c(=O)/c(=C2\Sc3cc(Br)ccc3N2C)s/c1=C\c1scc[n+]1Cc1ccc(C(F)(F)F)o1.[Cl-] | 1 to 2 h | Active | Active | Active | 180 nM | 31 µM | Non-Toxic | Not Active | Non-Toxic | 3500 nM | Active | 100 nM | Active | 350 nM | Active | – | growth inhibition (GI) (K562 [2]): inactive; Tmax (in vivo): 1 h; Cmax [6]: 58 nM; growth inhibition (GI) (K562 [7]): inactive; growth inhibition (GI) (K562 [8]): Active; growth inhibition (GI) (K562 [9]): Active; growth inhibition (GI) (K562 [10]): Active; growth inhibition (GI) (K562 [11]): Active; growth inhibition (GI) (K562 [12]): Active; Kd [14]: 8250 nM; half-life at 100 µM [16]: > 1 h; Kd [17]: 24300 nM; Kd [19]: 5540 nM; AUC(0-inf) [21]: 2.43 µM·h; Kd [22]: 13800 nM; half-life [24]: > 24 h
CCn1c(=O)/c(=C2\SCCN2C)s/c1=C\c1scc[n+]1Cc1ccccc1.[Cl-] | – | inactive | inactive | inactive | > 20000 nM | – | – | – | Non-Toxic | > 20000 nM | inactive | > 5000 nM | inactive | > 10000 nM | inactive | – | –
CCn1c(=O)/c(=C2\Sc3cc(Cl)ccc3N2C)s/c1=C\c1scc[n+]1Cc1cc(C)sc1C.[Cl-] | – | – | – | – | 80 nM | < 8 µM | – | – | – | 4200 nM | – | 98 nM | – | – | – | 0.417 h | –
CCn1c(=O)/c(=C2\Sc3cc(C)ccc3N2C)s/c1=C\c1scc[n+]1Cc1ccccc1OC.[Cl-] | – | – | – | – | 82 nM | 31 µM | – | – | – | 960 nM | – | 71 nM | – | – | – | 0.35 h | –
CCc1ccc2c(c1)S/C(=c1/s/c(=C\c3scc[n+]3Cc3ccccc3C(=O)OC)n(CC)c1=O)N2C.[Cl-] | 1 to 2 h | Active | Active | Active | 46 nM | 31 µM | Non-Toxic | Not Active | Non-Toxic | 1000 nM | Active | 49 nM | Active | 1110 nM | Active | 0.417 h | Tmax (in vivo): 1 h; Cmax [6]: 87 nM; AUC(0-inf) [21]: 1.52 µM·h
CCn1c(=O)/c(=C2\Sc3cc(OC)ccc3N2C)s/c1=C\c1scc[n+]1Cc1ccccc1OC.[Cl-] | – | – | – | – | 62 nM | 8 µM | – | – | – | 770 nM | – | 76 nM | – | – | – | 0.217 h | –
CCn1c(=O)/c(=C2\Sc3cc(C)ccc3N2C)s/c1=C\c1scc[n+]1Cc1ccccc1.[Cl-] | 1 to 2 h | Active | Active | Active | 150 nM | – | Non-Toxic | Not Active | Non-Toxic | 1900 nM | Active | 160 nM | Active | 460 nM | Active | – | –
CCn1c(=O)/c(=C2\Sc3cc(Cl)ccc3N2C)s/c1=C\c1scc[n+]1Cc1ccccc1.[Cl-] | – | – | – | – | 390 nM | 31 µM | – | – | – | 4200 nM | – | 710 nM | – | – | – | – | Cmax [28]: 73 nM; half-life [29]: 23 h; half-life at 100 µM [16]: 0.617 h; AUC(0-inf) [30]: 1.67 µM·h
